In this assay the target is Muscarinic acetylcholine receptor M1 (Rattus norvegicus) (UniProt P08482). Briefly: rat M1 receptor potentiation, selectivity assay for M5 PAM project, CHO cells (AID 651921). Put shortly: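 Test system: CHO-K1 cell line; Reagent: acetylcholine, EC20; Timing: 1.5 min compound, 50 s agonist, 25 °C; Signal: calcium fluorescence; Evaluation: baseline-normalized signal as percent of maximal acetylcholine response.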

SMILES strings stand for the structures. Active and inactive are the calls of the source. How the calls were made is not given here.

Sequence of Muscarinic acetylcholine receptor M1 (Rattus norvegicus) (P08482 whole entry, looked up): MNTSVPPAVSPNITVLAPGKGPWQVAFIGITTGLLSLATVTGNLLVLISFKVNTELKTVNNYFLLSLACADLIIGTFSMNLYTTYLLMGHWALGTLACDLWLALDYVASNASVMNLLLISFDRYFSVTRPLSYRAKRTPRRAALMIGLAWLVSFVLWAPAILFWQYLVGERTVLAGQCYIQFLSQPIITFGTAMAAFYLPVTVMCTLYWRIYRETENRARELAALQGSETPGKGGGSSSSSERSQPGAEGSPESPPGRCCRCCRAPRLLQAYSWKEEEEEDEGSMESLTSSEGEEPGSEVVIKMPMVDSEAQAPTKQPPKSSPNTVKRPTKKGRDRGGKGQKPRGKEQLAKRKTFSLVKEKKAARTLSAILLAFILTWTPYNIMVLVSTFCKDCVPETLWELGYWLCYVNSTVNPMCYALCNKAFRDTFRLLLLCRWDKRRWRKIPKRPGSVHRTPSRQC

Consider `O=C1C(=O)N(CCOc2ccccc2)c2ccc(OC(F)(F)F)cc21`, for which the outcome was inactive.

The values above are taken from PubChem BioAssay AID651921 (Vanderbilt Specialized Chemistry Center, 2012).
